Activity calls are given as the source filed them. No cut-off for these calls is given here.
Target: Transcription factor p65 (Mus musculus) (UniProt Q04207)
Experiment: Activation of NFkappaB p65 in mouse BMDM assessed as phosphorylation at 10 ug/ml after 15 to 30 mins by Western blotting
Outline: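 BMDMs came from mouse bone marrow cultured in RPMI 1640 with 10% FCS and 20% L929-conditioned medium. After treatment, lysates were run on 10% SDS−PAGE, transferred to PVDF, blocked with 5% BSA, and probed for phospho-p65. Detection used an HRP anti-rabbit IgG secondary and chemiluminescence.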

Transcription factor p65 (Mus musculus), sequence (Q04207 whole entry): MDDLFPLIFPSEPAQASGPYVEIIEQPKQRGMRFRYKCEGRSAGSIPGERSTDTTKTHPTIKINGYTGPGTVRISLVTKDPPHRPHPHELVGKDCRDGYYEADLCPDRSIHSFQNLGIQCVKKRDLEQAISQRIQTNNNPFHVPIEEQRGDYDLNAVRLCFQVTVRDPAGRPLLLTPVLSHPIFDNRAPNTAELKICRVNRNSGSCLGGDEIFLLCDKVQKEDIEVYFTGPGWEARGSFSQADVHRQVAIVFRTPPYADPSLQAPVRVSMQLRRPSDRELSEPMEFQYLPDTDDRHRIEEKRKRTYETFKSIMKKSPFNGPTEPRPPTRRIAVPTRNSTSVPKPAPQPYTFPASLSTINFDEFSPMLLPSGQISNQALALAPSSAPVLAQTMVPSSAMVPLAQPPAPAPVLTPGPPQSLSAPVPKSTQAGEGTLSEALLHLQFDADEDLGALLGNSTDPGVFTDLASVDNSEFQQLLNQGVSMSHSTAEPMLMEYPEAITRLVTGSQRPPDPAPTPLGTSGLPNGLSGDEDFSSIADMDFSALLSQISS

Structure (SMILES): CC[C@H](C)[C@H](NC(=O)[C@H](CCCCN)NC(=O)[C@H](CCC(=O)O)NC(=O)[C@H](CCCCN)NC(=O)[C@H](CO)NC(=O)[C@H](CCCCN)NC(=O)[C@H](CCCNC(=N)N)NC(=O)[C@H](Cc1ccccc1)NC(=O)[C@H](Cc1ccccc1)NC(=O)[C@H](CC(=O)O)NC(=O)CNC(=O)[C@H](CC(C)C)NC(=O)[C@@H](N)CC(C)C)C(=O)NCC(=O)N[C@@H](CCCCN)C(=O)N[C@@H](CCC(=O)O)C(=O)N[C@@H](Cc1ccccc1)C(=O)N[C@@H](CCCCN)C(=O)N[C@@H](CCCNC(=N)N)C(=O)N[C@H](C(=O)N[C@H](C(=O)N[C@@H](CCC(N)=O)C(=O)N[C@@H](CCCNC(=N)N)C(=O)N[C@H](C(=O)N[C@@H](CCCCN)C(=O)N[C@@H](CC(=O)O)C(=O)N[C@@H](Cc1ccccc1)C(=O)N[C@@H](CC(C)C)C(=O)N[C@@H](CCCNC(=N)N)C(=O)N[C@@H](CC(N)=O)C(=O)N[C@@H](CC(C)C)C(=O)N[C@H](C(=O)N1CCC[C@H]1C(=O)N[C@@H](CCCNC(=N)N)C(=O)N[C@H](C(=O)N[C@@H](CCC(=O)O)C(=O)N[C@@H](CO)C(=O)O)[C@@H](C)O)C(C)C)[C@@H](C)CC)C(C)C)[C@@H](C)CC
- Activity: Active

— ChEMBL document CHEMBL3085690, “Naturally occurring antimicrobial peptide OH-CATH30 selectively regulates the innate immune response to protect against sepsis” (J Med Chem, 2013)
